From article PMC12059366 (Biomolecules & Therapeutics, 2025)

Legend:
complementary DNAs = experiment: Melting temperature; format: binding; conditions: 2 μM PNA-DNA duplex, 10 mM sodium phosphate pH 7.0, 0.1 M NaCl; absorbance at 260 nm, 25°C to 90°C at 1.0°C per minute
PGE2 = PGE2 level by ELISA in supernatants of IFNγ-treated human keratinocytes; format: cell-based; conditions: concentration-dependent, n=3
IL-8 = IL-8 level by ELISA in supernatants of IFNγ-treated human keratinocytes; format: cell-based; conditions: concentration-dependent, n=3
IDO1 pre-mRNA = experiment: IDO1 gene expression by q-RT-PCR in human keratinocytes; format: cell-based; conditions: non-cytotoxic concentrations (Fig. 2B, 2C), n=3
IDO1 = IDO1 gene expression by q-RT-PCR in IFNγ-treated human keratinocytes; format: cell-based; conditions: compound 24 h before IFNγ, n=3
Summary of the method: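 Primary neonatal foreskin human keratinocytes in supplemented KBM Gold medium were pretreated with test PNA for 24 h, then given recombinant human IFNγ in KBM Gold basal medium. The control was scrambled PNA at 0.1 μM. RNA was extracted with TRIzol and RNeasy, then reverse-transcribed. IDO1 was measured by TaqMan q-RT-PCR against RPL13A using the Pfaffl method. Results are mean ± SD, n=3, t-test.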

IL-6 = IL-6 level by ELISA in supernatants of IFNγ-treated human keratinocytes; format: cell-based; conditions: concentration-dependent, n=3

Row | Substance | Tm (binding affinity to complementary DNA) (complementary DNAs) | PGE2 level in cell culture supernatant (PGE2) | IL-8 level in cell culture supernatant (IL-8) | IDO1 gene expression, concentration-dependent analysis (IDO1 pre-mRNA) | IDO1 expression (IDO1) | IL-6 level in cell culture supernatant (IL-6)
1 | CG*^2TA*C*TTTGA*TTG*^2 [Compound 4] | 72.07 °C | – | – | – | – | –
2 | Compound 2: modified PNA oligomer with cationic lipid-bearing nucleobases targeting IDO1 pre-mRNA (CTCCAAACCTTACG; PNA; cationic lipid-bearing nucleobases) | 82.07 °C | effectively reduced | effectively reduced | significant inhibitory effect | significantly inhibits IDO1 expression | effectively reduced
